ChEMBL document CHEMBL1255303, “In vitro and in vivo antifungal activities of T-2307, a novel arylamidine” (2008)
Values after ≈ are worked out from the molar mass of the structure shown. Starred links: 1 amine or outer side, 2 acyl side, 3 side chain; linkers in the order of their positions; H or OH if unused. Positions of bridges follow the written chain, without caps; N, C: chain ends. Non-standard residues stand in square brackets, D forms with d. Residues, ends and D or L forms follow the SMILES beside them. *: point of attachment. hTyr(3S-OH,4S-OH,3'-OSO3H) = N[C@H](C(=O)O)[C@H](O)[C@@H](O)c1ccc(O)c(OS(=O)(=O)O)c1; Orn(4R-OH,5R-OH) = O=C([C@H](C[C@@H](O)[C@@H](O)N[*:3])N[*:1])[*:2]; Pro(3S-OH,4S-Me) = C[C@H]1CN[C@H](C(=O)O)[C@H]1O; X1 = CCCCCOc1ccc(-c2cc(-c3ccc(C(=O)*)cc3)no2)cc1; Gln(3R-OH) = NC(=O)C[C@@H](O)[C@H](N)C(=O)O; Hyp = O=C(O)[C@@H]1C[C@@H](O)CN1

How the values were obtained:
Assay type in all cases: functional
Candida albicans [1] = experiment: Antifungal activity against Candida albicans clinical isolates after 48 hrs by broth microdilution method
In short: (§1)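 Clinical isolates from Japanese hospitals or culture collections were tested by broth microdilution in RPMI 1640-MOPS. Inoculum was 0.57 × 10^3–2.5 × 10^3 CFU/ml for yeasts and 0.4 × 10^4–3.3 × 10^4 CFU/ml for filamentous fungi. Incubation was at 35°C for about 48 h, or 72 h where footnoted. Results were summarised as MIC range, MIC50 and MIC90.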

Candida albicans [2] = experiment: Antifungal activity against Candida albicans ATCC MYA-2732 after 47 hrs by broth microdilution method; details: ATCC MYA-2732, 47 h
In short: (§2)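 Fluconazole-resistant or susceptible-dose-dependent C. albicans ATCC strains were tested by broth microdilution in RPMI 1640-MOPS. Inoculum was 1.1 × 10^3–1.5 × 10^3 CFU/ml, with incubation at 35°C for about 47 h. Yeast MIC was read as about 50% turbidity decrease relative to growth control, except amphotericin B, read at complete inhibition.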

Aspergillus fumigatus [3] = experiment: Antifungal activity against Aspergillus fumigatus clinical isolates after 48 hrs by broth microdilution method; in short: as §1
[4] = tested on: Meyerozyma guilliermondii; experiment: Antifungal activity against Candida guilliermondii IFO 10279 after 48 hrs by broth microdilution method; details: IFO 10279, 48 h
In short: (§3)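 CLSI M27-A2 (yeasts) / M38-A (moulds) broth microdilution in RPMI 1640 buffered to pH 7.0 with 0.165 M MOPS. Malassezia furfur got the same medium supplemented with glucose, bile salts, glycerol, glycerol monostearate and Tween 20. Final inoculum 0.65 × 10^3–2.5 × 10^3 CFU/ml for yeasts and 0.87 × 10^4–3.8 × 10^4 CFU/ml for filamentous fungi. Incubation at 35°C except M. racemosus and F. solani, which were held at 30°C.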

Candida parapsilosis [5] = experiment: Antifungal activity against Candida parapsilosis NBRC 10219 after 48 hrs by broth microdilution method; details: Lodderomyces parapsilosis, NBRC 10219, 48 h
In short: (§4)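 CLSI M27-A2 (yeasts) or M38-A (A. fumigatus) broth microdilution in RPMI 1640 buffered to pH 7.0 with 0.165 M MOPS. Final inocula were 0.65–2.5 × 10^3 CFU/ml for yeasts and 0.87–3.8 × 10^4 CFU/ml for filamentous fungi. Incubation was at 35°C for about 48 h (72 h for C. neoformans). MIC was the lowest concentration giving a prominent (~50%) turbidity drop versus growth control; amphotericin B required complete inhibition.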

Cryptococcus neoformans [6] = experiment: Antifungal activity against Cryptococcus neoformans ATCC 90112 after 72 hrs by broth microdilution method; details: ATCC 90112, 72 h; in short: as §4
Saccharomyces cerevisiae = experiment: Antifungal activity against Saccharomyces cerevisiae ATCC 24657 after 48 hrs by broth microdilution method; details: ATCC 24657, 48 h; in short: as §3
Candida albicans [7] = experiment: Antifungal activity against Candida albicans TIMM 1623 infected ICR mouse after 6 days; details: TIMM 1623, 144 h
In short: (§5)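 Male ICR mice, 4 weeks old and SPF, were made neutropenic with intraperitoneal cyclophosphamide. The schedule was 200 mg/kg on day −3 (day −4 for Cryptococcus) plus 100 mg/kg on day +1. Infection was by tail-vein injection of 0.2 ml suspension: C. albicans 3.0 × 10^4, C. neoformans 9.1 × 10^4, A. fumigatus conidia 8.4 × 10^4 CFU/mouse. Drugs were given subcutaneously once daily for 7 days from 2 h post-infection; controls received saline. Groups had 8–10 mice.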

Aspergillus fumigatus [8] = experiment: Antifungal activity against Aspergillus fumigatus IFM 46895 after 48 hrs by broth microdilution method; details: IFM 46895, 48 h; in short: as §3
Aspergillus fumigatus [9] = experiment: Antifungal activity against Aspergillus fumigatus IFM 46895 infected ICR mouse after 6 days; details: IFM 46895, 144 h; in short: as §5
Nakaseomyces glabratus [10] = experiment: Antifungal activity against Candida glabrata clinical isolates after 48 hrs by broth microdilution method; in short: as §1
Aspergillus fumigatus [11] = experiment: Antifungal activity against Aspergillus fumigatus ATCC 16424 after 48 hrs by broth microdilution method; details: ATCC 16424, 48 h; in short: as §4
Pichia kudriavzevii = experiment: Antifungal activity against Candida krusei clinical isolates after 48 hrs by broth microdilution method
In short: (§6)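 Japanese hospital Candida isolates were tested by CLSI M27-A2 broth microdilution in RPMI 1640–MOPS, pH 7.0, with inocula of 0.57–2.5 × 10^3 CFU/ml at 35°C for about 48 h. Inocula came from 24-h potato dextrose agar cultures. MIC was the lowest concentration with about 50% turbidity reduction versus growth control (complete inhibition for amphotericin B). Range, MIC50 and MIC90 were reported.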

Nakaseomyces glabratus [12] = experiment: Antifungal activity against Candida glabrata ATCC 90030 after 48 hrs by broth microdilution method; details: ATCC 90030, 48 h; in short: as §3
Malassezia furfur = experiment: Antifungal activity against Malassezia furfur NBRC 0656 after 48 hrs by broth microdilution method; details: NBRC 0656, 48 h; in short: as §3
Candida albicans [13] = experiment: Antifungal activity against Candida albicans ATCC 64124 after 47 hrs by broth microdilution method; details: ATCC 64124, 47 h
In short: (§7)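 Fluconazole-resistant or susceptible-dose-dependent ATCC C. albicans strains were tested by CLSI M27-A2 broth microdilution in RPMI 1640–0.165 M MOPS, pH 7.0, with a final inoculum of 1.1–1.5 × 10^3 CFU/ml at 35°C for about 47 h. MIC was the lowest concentration with a prominent (~50%) turbidity decrease relative to growth control; amphotericin B was read at complete inhibition.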

Candida albicans [14] = experiment: Antifungal activity against Candida albicans ATCC MYA-574 after 47 hrs by broth microdilution method; details: ATCC MYA-574, 47 h; in short: as §2
Candida albicans [15] = experiment: Antifungal activity against Candida albicans ATCC 24433 after 48 hrs by broth microdilution method; details: ATCC 24433, 48 h; in short: as §4
Aspergillus flavus = experiment: Antifungal activity against Aspergillus flavus NBRC 6343 after 48 hrs by broth microdilution method; details: NBRC 6343, 48 h; in short: as §3
Candida parapsilosis [16] = experiment: Antifungal activity against Candida parapsilosis clinical isolates after 48 hrs by broth microdilution method; details: Lodderomyces parapsilosis; in short: as §6
Candida albicans [17] = experiment: Antifungal activity against Candida albicans ATCC MYA-575 after 47 hrs by broth microdilution method; details: ATCC MYA-575, 47 h; in short: as §7
Aspergillus niger = experiment: Antifungal activity against Aspergillus niger NBRC 33023 after 48 hrs by broth microdilution method; details: NBRC 33023, 48 h; in short: as §3
Cryptococcus neoformans [18] = experiment: Antifungal activity against Cryptococcus neoformans ATCC 90113 after 72 hrs by broth microdilution method; details: ATCC 90113, 72 h; in short: as §3

`CCCCCOc1ccc(-c2cc(-c3ccc(C(=O)N[C@H]4C[C@@H](O)[C@@H](O)NC(=O)[C@@H]5[C@@H](O)[C@@H](C)CN5C(=O)[C@H]([C@H](O)CC(N)=O)NC(=O)[C@H]([C@H](O)[C@@H](O)c5ccc(O)c(OS(=O)(=O)O)c5)NC(=O)[C@@H]5C[C@@H](O)CN5C(=O)[C@H]([C@@H](C)O)NC4=O)cc3)no2)cc1` [MICAFUNGIN] (X1-[Orn(4R-OH,5R-OH)]T[Hyp][hTyr(3S-OH,4S-OH,3'-OSO3H)][Gln(3R-OH)][Pro(3S-OH,4S-Me)]; lactam 1-C) was tested, and the MIC50 (Candida albicans [1]) was 0.0625 µg/mL (≈ 0.0492 µM), the MIC90 (Candida albicans [1]) was 0.125 µg/mL (≈ 0.0984 µM) and the MIC (Candida albicans [2]) was 0.125 µg/mL (≈ 0.0984 µM). It also gave an MIC (Aspergillus fumigatus [3]) of 0.0313 µg/mL (≈ 0.0246 µM), an MIC50 (Aspergillus fumigatus [3]) of 0.0313 µg/mL (≈ 0.0246 µM) and an MIC90 (Aspergillus fumigatus [3]) of 0.0313 µg/mL (≈ 0.0246 µM). It also gave an MFC [4] of 8 µg/mL (≈ 6.3 µM), an MIC [4] of 0.5 µg/mL (≈ 0.394 µM) and an MFC (Candida parapsilosis [5]) greater than 32 µg/mL. The MIC (Candida parapsilosis [5]) was 2 µg/mL (≈ 1.57 µM), the MFC (Cryptococcus neoformans [6]) was greater than 64 µg/mL and the MIC (Cryptococcus neoformans [6]) was greater than 64 µg/mL. The MFC (Saccharomyces cerevisiae) was 1 µg/mL (≈ 0.787 µM), the MIC (Saccharomyces cerevisiae) was 0.5 µg/mL (≈ 0.394 µM) and the ED50 (Candida albicans [7]) was 0.182 mg/kg. For the same molecule, the MFC (Aspergillus fumigatus [8]) was greater than 64 µg/mL, the MIC (Aspergillus fumigatus [8]) was 0.0313 µg/mL (≈ 0.0246 µM) and the ED50 (Aspergillus fumigatus [9]) was 0.699 mg/kg. It also gave an MIC50 (Nakaseomyces glabratus [10]) of 0.0625 µg/mL (≈ 0.0492 µM), an MIC90 (Nakaseomyces glabratus [10]) of 0.0625 µg/mL (≈ 0.0492 µM) and an MFC (Aspergillus fumigatus [11]) greater than 64 µg/mL. The MIC (Aspergillus fumigatus [11]) was 0.0313 µg/mL (≈ 0.0246 µM), the MIC50 (Pichia kudriavzevii) was 0.5 µg/mL (≈ 0.394 µM) and the MIC90 (Pichia kudriavzevii) was 0.5 µg/mL (≈ 0.394 µM). The MFC (Nakaseomyces glabratus [12]) was 0.0313 µg/mL (≈ 0.0246 µM), the MIC (Nakaseomyces glabratus [12]) was 0.0313 µg/mL (≈ 0.0246 µM) and the MFC (Malassezia furfur) was greater than 64 µg/mL. For the same molecule, the MIC (Malassezia furfur) was greater than 64 µg/mL, the MIC (Candida albicans [13]) was 0.0625 µg/mL (≈ 0.0492 µM) and the MIC (Candida albicans [14]) was 0.0625 µg/mL (≈ 0.0492 µM). The MFC (Candida albicans [15]) was 0.25 µg/mL (≈ 0.197 µM), the MIC (Candida albicans [15]) was 0.0313 µg/mL (≈ 0.0246 µM) and the MFC (Aspergillus flavus) was greater than 64 µg/mL. For the same molecule, the MIC (Aspergillus flavus) was 0.0625 µg/mL (≈ 0.0492 µM), the MIC50 (Candida parapsilosis [16]) was 2 µg/mL (≈ 1.57 µM) and the MIC90 (Candida parapsilosis [16]) was 4 µg/mL (≈ 3.15 µM). For the same molecule, the MIC (Candida albicans [17]) was 0.125 µg/mL (≈ 0.0984 µM), the MFC (Aspergillus niger) was greater than 64 µg/mL and the MIC (Aspergillus niger) was 0.0313 µg/mL (≈ 0.0246 µM). The MFC (Cryptococcus neoformans [18]) was greater than 64 µg/mL and the MIC (Cryptococcus neoformans [18]) was greater than 64 µg/mL.
